Measurements published in ChEMBL document CHEMBL3259584, “Antiproliferative novel isoxazoles: modeling, virtual screening, synthesis, and bioactivity evaluation” (Eur J Med Chem, 2014).

Columns and labels:
MCF7 = test: Antiproliferative activity against human MCF7 cells after 5 days by coulter counter analysis; assay type: functional, cell-based; settings: MCF7, 120 h
Outline: (§1)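 Mouse brain endothelial cells (MBEC), HeLa and MCF-7 were maintained in DMEM with 10 mM Hepes and 10% FBS. Cells were seeded at 10,000 cells per cm2. After 16 h the medium was replaced with fresh medium containing 5-fold serial dilutions of compound. On day 5 cells were trypsinized and counted electronically. IC50 was taken as the concentration halving cell number relative to untreated control counts.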

[1] = Antiproliferative activity against human HMEC1 cells after 5 days by coulter counter analysis; assay type: cell-based; settings: HMEC-1, 120 h
Outline: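 HMEC-1 human microvascular endothelial cells were grown in EGM-2 MV endothelial medium and plated at 10,000 cells per cm2. After 16 h they received fresh medium with 5-fold dilutions of compound. On day 5 cells were trypsinized and counted with a Coulter counter. IC50 was the concentration reducing cell count by 50% relative to control cultures.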

[2] = Antiproliferative activity against MBEC after 5 days by coulter counter analysis; set-up: species or system Mus musculus; outline: as §1
HeLa = test: Antiproliferative activity against human HeLa cells after 5 days by coulter counter analysis; assay type: functional, cell-based; settings: 120 h; outline: as §1

Row | Compound | IC50 (MCF7) [µM] | IC50 [1] [µM] | IC50 [2] [µM] | IC50 (HeLa) [µM]
1 | CCc1c(-c2ccc(OC)cc2)noc1-c1ccc(OC)cc1 | > 100 | > 100 | > 100 | > 100
2 | COc1ccc(-c2noc(-c3ccc(OC)cc3)c2C)cc1 | > 100 | > 100 | > 100 | > 100
3 | COc1ccc2c(c1)CCc1c(-c3ccc(SC(F)(F)F)cc3)noc1-2 | > 100 | > 100 | > 100 | > 100
4 | Oc1ccc2c(c1)CCc1c(-c3ccc(F)cc3)noc1-2 | > 100 | 46 | 38 | > 100
5 | COc1ccc(-c2cc(-c3ccc(OC)cc3)on2)cc1 | > 100 | > 100 | > 100 | > 100
6 | Oc1ccc2c(c1)CCc1c(-c3ccc(O)c(O)c3)noc1-2 | 0.72 | 0.42 | 0.96 | 0.97
7 | CCc1c(-c2ccc(O)cc2)noc1-c1ccc(O)cc1 | 9.8 | 9.7 | 13 | 16
8 | COc1ccc2c(c1)CCc1c(-c3ccc(OC)c(OC)c3)noc1-2 | > 100 | > 100 | > 100 | > 100
9 | Oc1ccc(-c2noc3c2CCc2cc(O)c(O)cc2-3)cc1 | 2.1 | 7.4 | 6.8 | 10
10 | Oc1ccc(-c2noc3c2CCc2cc(O)c(O)cc2-3)cc1O | 2.1 | 4.2 | 10 | 9.1
11 | COc1ccc(-c2noc3c2CCc2cc(OC)c(OC)cc2-3)cc1OC | 0.36 | 0.56 | 1.1 | 0.59
12 | Oc1ccc(-c2noc3c2CCc2cc(O)ccc2-3)cc1 | 3.1 | 6.7 | 4.6 | 3.3
13 | COc1ccc(-c2noc3c2CCc2cc(OC)c(OC)cc2-3)cc1 | > 100 | > 100 | > 100 | > 100
14 | O=[N+]([O-])c1ccc(-c2cc(-c3ccc(O)cc3)no2)cc1 | 53 | 27 | 42 | 57
15 | COc1ccc2c(c1)CCc1c(-c3ccc(F)cc3)noc1-2 | > 100 | > 100 | > 100 | 34
16 | COc1ccc(-c2cc(-c3ccc([N+](=O)[O-])cc3)on2)cc1 | > 100 | > 100 | > 100 | > 100
17 | Oc1ccc(-c2cc(-c3ccc(O)cc3)on2)cc1 | 5.2 | 6.3 | 2.5 | 6
18 | Cc1c(-c2ccc(O)cc2)noc1-c1ccc(O)cc1 | 48 | 47 | 19 | 15
19 | Oc1ccc2c(c1)CCc1c(-c3ccc(SC(F)(F)F)cc3)noc1-2 | 81 | 65 | 67 | 55
20 | COc1ccc(-c2noc3c2CCc2cc(OC)ccc2-3)cc1 | > 100 | > 100 | > 100 | > 100
